From ChEMBL document CHEMBL2321834 (J Med Chem, 2013)
Activity calls are given as the source filed them. The rule behind the calls is not given here.

target: T1, 17-beta-hydroxysteroid dehydrogenase type 1 (Homo sapiens) (UniProt P14061); details: at 1 µM;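 also: enzyme source was human placental cytosol with tritiated estrone as substrate, 10 min reaction, conversion quantified by HPLC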
T1 sequence (whole entry): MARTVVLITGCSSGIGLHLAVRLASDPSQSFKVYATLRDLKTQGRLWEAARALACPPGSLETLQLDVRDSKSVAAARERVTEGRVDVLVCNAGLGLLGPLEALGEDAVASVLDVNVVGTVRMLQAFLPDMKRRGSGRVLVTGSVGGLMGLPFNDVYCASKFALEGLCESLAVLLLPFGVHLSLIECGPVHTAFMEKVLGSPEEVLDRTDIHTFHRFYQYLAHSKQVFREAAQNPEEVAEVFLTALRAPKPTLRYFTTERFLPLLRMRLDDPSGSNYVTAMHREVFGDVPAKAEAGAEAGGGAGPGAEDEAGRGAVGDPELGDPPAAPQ

SMILES	inhibition [%]
COc1cccc(-c2ccc(C(=O)N(C)c3cccc(C(F)(F)F)c3)s2)c1	13
COc1cccc(CCN(C)C(=O)c2ccc(-c3ccccc3)s2)c1	11
COc1cccc(CN(C)C(=O)c2ccc(-c3ccc(C#N)cc3)s2)c1	< 10
COc1cccc(-c2cccc(C(=O)N(C)c3cccc(OC)c3)c2)c1	< 10
COc1cccc(-c2ccc(C(=O)N(C)c3cccc(-c4ccccc4)c3)s2)c1	50
CN(Cc1cccc(O)c1)C(=O)c1cccc(-c2cccc(O)c2)c1	10
CN(CCc1cccc(O)c1)C(=O)c1ccc(-c2cccc(F)c2)s1	12
COc1cccc(CCN(C)C(=O)c2ccc(-c3cccc(OC)c3)s2)c1	< 10
CN(Cc1cccc(O)c1)C(=O)c1ccc(-c2cccc(F)c2)s1	20
COc1ccc(N(C)C(=O)c2ccc(-c3cccc(OC)c3F)s2)cc1	18
CN(CCc1cccc(O)c1)C(=O)c1ccc(-c2ccccc2)s1	< 10
CN(Cc1cccc(O)c1)C(=O)c1ccc(-c2cccc(O)c2)s1	21
COc1cccc(CCN(C)C(=O)c2ccc(-c3cccc(F)c3)s2)c1	< 10
COc1cccc(N(C)C(=O)c2ccc(-c3ccc(OC)cc3OC)s2)c1	30
Cc1cccc(N(C)C(=O)c2ccc(-c3cccc(O)c3)s2)c1	24
COc1cccc(N(C)C(=O)c2ccc(-c3ccccc3)s2)c1	24
COc1cccc(N(C)C(=O)c2ccc(-c3ccc(F)c(OC)c3)s2)c1	17
COc1cccc(-c2ccc(C(=O)N(C)c3cccc(C)c3)s2)c1	< 10
COc1ccc(-c2cccc(C(=O)N(C)Cc3cccc(OC)c3)c2)cc1	< 10
COc1cccc(CN(C)C(=O)c2ccc(-c3cccc(OC)c3)s2)c1	< 10
COc1cccc(CN(C)C(=O)c2ccc(-c3ccccc3OC)s2)c1	< 10
CN(Cc1cccc(O)c1)C(=O)c1ccc(-c2ccccc2O)s1	16
CN(CCc1cccc(O)c1)C(=O)c1ccc(-c2cccc(O)c2)s1	23

target: T2, Peroxisomal multifunctional enzyme type 2 (Homo sapiens) (UniProt P51659); test: Inhibition of human recombinant 17beta-HSD4 SDR domain expressed in Escherichia coli using [6,7-3H]E2 as substrate at 1 uM by scintillation counting analysis; details: not given
T2 sequence (whole entry): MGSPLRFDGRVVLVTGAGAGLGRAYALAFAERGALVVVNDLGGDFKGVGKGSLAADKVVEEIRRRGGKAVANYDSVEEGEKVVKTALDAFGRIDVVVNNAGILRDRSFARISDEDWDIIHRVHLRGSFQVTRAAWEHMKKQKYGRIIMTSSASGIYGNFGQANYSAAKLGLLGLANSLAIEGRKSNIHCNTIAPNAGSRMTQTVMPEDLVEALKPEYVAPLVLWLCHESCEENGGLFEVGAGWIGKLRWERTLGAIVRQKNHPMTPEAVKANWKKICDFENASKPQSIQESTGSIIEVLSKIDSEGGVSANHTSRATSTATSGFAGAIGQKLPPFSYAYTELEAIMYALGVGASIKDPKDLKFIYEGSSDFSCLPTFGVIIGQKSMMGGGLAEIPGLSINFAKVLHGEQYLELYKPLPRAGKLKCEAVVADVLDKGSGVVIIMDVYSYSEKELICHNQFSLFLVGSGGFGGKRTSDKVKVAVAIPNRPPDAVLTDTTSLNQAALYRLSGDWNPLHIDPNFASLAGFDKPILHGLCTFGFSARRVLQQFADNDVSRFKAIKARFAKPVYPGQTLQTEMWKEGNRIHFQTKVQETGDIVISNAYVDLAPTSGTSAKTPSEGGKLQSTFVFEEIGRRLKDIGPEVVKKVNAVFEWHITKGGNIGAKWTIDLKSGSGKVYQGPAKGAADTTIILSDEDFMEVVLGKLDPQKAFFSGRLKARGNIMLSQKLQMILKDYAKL

SMILES	inhibition
CN1C(=O)C[C@@H](c2ccccc2)[C@H]1[C@H](O)c1ccc(-c2cccnc2)s1	inactive

target: T3, 17-beta-hydroxysteroid dehydrogenase type 2 (Homo sapiens) (UniProt P37059); details: Placenta, Microsomal, at 1 µM
T3 sequence (whole entry): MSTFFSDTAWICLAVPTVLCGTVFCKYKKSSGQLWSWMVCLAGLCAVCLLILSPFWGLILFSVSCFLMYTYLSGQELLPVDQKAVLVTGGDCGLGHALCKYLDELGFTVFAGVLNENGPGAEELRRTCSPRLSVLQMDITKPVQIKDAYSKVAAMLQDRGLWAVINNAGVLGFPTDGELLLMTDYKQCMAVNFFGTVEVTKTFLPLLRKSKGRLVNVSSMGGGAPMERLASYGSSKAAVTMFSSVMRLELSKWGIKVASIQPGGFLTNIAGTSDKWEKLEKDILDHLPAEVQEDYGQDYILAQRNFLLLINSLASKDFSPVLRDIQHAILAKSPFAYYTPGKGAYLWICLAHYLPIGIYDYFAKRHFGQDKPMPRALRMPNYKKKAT

SMILES	inhibition [%]
COc1cccc(-c2ccc(C(=O)N(C)c3cccc(C(F)(F)F)c3)s2)c1	75
COc1cccc(CCN(C)C(=O)c2ccc(-c3ccccc3)s2)c1	18
COc1cccc(CN(C)C(=O)c2ccc(-c3ccc(C#N)cc3)s2)c1	< 10
COc1cccc(-c2cccc(C(=O)N(C)c3cccc(OC)c3)c2)c1	64
COc1cccc(-c2ccc(C(=O)N(C)c3cccc(-c4ccccc4)c3)s2)c1	83
CN(Cc1cccc(O)c1)C(=O)c1cccc(-c2cccc(O)c2)c1	60
CN(CCc1cccc(O)c1)C(=O)c1ccc(-c2cccc(F)c2)s1	17
COc1cccc(CCN(C)C(=O)c2ccc(-c3cccc(OC)c3)s2)c1	31
CN(Cc1cccc(O)c1)C(=O)c1ccc(-c2cccc(F)c2)s1	71
COc1ccc(N(C)C(=O)c2ccc(-c3cccc(OC)c3F)s2)cc1	49
CN(CCc1cccc(O)c1)C(=O)c1ccc(-c2ccccc2)s1	11
CN(Cc1cccc(O)c1)C(=O)c1ccc(-c2cccc(O)c2)s1	70
COc1cccc(CCN(C)C(=O)c2ccc(-c3cccc(F)c3)s2)c1	< 10
COc1cccc(N(C)C(=O)c2ccc(-c3ccc(OC)cc3OC)s2)c1	77
Cc1cccc(N(C)C(=O)c2ccc(-c3cccc(O)c3)s2)c1	71
COc1cccc(N(C)C(=O)c2ccc(-c3ccccc3)s2)c1	82
COc1cccc(N(C)C(=O)c2ccc(-c3ccc(F)c(OC)c3)s2)c1	66
COc1cccc(-c2ccc(C(=O)N(C)c3cccc(C)c3)s2)c1	87
COc1ccc(-c2cccc(C(=O)N(C)Cc3cccc(OC)c3)c2)cc1	13
COc1cccc(CN(C)C(=O)c2ccc(-c3cccc(OC)c3)s2)c1	63
CN(Cc1cccc(O)c1)C(=O)c1ccc(-c2ccccc2O)s1	83
CN(CCc1cccc(O)c1)C(=O)c1ccc(-c2cccc(O)c2)s1	37

target: T4, Estrogen receptor (Homo sapiens) (UniProt P03372); test: Displacement of [3H]E2 from human recombinant ERalpha after 1 hr by scintillation counting analysis relative to E2; details: not given
T4 sequence (whole entry): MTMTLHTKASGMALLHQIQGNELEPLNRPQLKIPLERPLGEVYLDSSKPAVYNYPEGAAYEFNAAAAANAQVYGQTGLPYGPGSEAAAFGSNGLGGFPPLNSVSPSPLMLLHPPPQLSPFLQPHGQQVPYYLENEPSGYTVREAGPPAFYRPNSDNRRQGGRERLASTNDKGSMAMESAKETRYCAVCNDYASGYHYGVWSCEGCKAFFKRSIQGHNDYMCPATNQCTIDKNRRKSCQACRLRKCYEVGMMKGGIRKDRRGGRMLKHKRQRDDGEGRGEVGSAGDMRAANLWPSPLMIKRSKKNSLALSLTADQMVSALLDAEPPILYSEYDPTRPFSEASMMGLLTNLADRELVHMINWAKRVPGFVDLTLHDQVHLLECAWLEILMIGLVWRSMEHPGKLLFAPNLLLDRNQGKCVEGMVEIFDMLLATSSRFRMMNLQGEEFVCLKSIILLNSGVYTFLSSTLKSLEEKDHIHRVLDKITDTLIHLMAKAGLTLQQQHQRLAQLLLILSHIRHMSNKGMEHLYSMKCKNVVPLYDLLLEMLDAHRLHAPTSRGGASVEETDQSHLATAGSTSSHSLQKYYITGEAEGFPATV
How it was run: (§1)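 Competitive binding assay against ERα and ERβ, with E2 as internal reference.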

SMILES	RBA [%]
COc1cccc(-c2ccc(C(=O)N(C)c3cccc(C(F)(F)F)c3)s2)c1	< 0.1
COc1cccc(N(C)C(=O)c2ccc(-c3cccc(C)c3)s2)c1	< 0.1
COc1ccc(-c2ccc(C(=O)N(C)c3cccc(OC)c3)s2)cc1	< 0.1
COc1cccc(-c2ccc(C(=O)N(C)c3cccc(-c4ccccc4)c3)s2)c1	< 0.1
COc1cccc(-c2ccc(C(=O)N(C)c3cccc(C)c3)s2)c1F	< 0.1
COc1cccc(N(C)C(=O)c2ccc(-c3ccc(OC)cc3OC)s2)c1	< 0.1
Cc1cccc(N(C)C(=O)c2ccc(-c3cccc(O)c3)s2)c1	< 0.1
COc1cccc(N(C)C(=O)c2ccc(-c3cccc(C)c3F)s2)c1	< 0.1
COc1cccc(N(C)C(=O)c2ccc(-c3ccccc3)s2)c1	< 0.1
COc1cccc(-c2ccc(C(=O)N(C)c3cccc(OC)c3)s2)c1	< 0.1
COc1cccc(-c2ccc(C(=O)N(C)c3cccc(C)c3)s2)c1	< 0.1
COc1cccc(N(C)C(=O)c2ccc(-c3cccc(SC)c3)s2)c1	< 0.1
COc1cccc(N(C)C(=O)c2ccc(-c3c(F)ccc(OC)c3F)s2)c1	< 0.1

target: T5, Aldo-keto reductase family 1 member C3 (Homo sapiens) (UniProt P42330); test: Inhibition of human recombinant 17beta-HSD5 expressed in Escherichia coli using [1,2,6,7-3H]A-dione as substrate at 1 uM by scintillation counting analysis; details: not given
T5 sequence (whole entry): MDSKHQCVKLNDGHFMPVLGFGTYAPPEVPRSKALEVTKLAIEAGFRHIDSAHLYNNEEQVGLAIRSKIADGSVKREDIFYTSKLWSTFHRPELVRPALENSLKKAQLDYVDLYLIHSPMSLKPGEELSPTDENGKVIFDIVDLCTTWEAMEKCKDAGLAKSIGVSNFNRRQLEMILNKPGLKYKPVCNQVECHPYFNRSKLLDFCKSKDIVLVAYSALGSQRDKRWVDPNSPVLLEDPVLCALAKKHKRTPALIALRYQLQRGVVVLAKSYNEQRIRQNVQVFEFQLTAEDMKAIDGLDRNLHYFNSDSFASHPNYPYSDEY

SMILES	inhibition [%]
CN1C(=O)C[C@@H](c2ccccc2)[C@H]1[C@H](O)c1ccc(-c2cccnc2)s1	88

species: Homo sapiens; test: Selectivity ratio of IC50 for 17beta-HSD1 in human placental microsomal fraction to IC50 for 17beta-HSD2 in human placental microsomal fraction; type: microsomes; details: Microsome

SMILES	Ratio IC50
COc1cccc(-c2ccc(C(=O)N(C)c3cccc(C(F)(F)F)c3)s2)c1	17
COc1cccc(-c2ccc(C(=O)N(C)c3cccc(-c4ccccc4)c3)s2)c1	8
CN(Cc1cccc(O)c1)C(=O)c1ccc(-c2cccc(O)c2)s1	14
COc1cccc(N(C)C(=O)c2ccc(-c3ccc(OC)cc3OC)s2)c1	6
Cc1cccc(N(C)C(=O)c2ccc(-c3cccc(O)c3)s2)c1	11
COc1cccc(N(C)C(=O)c2ccc(-c3ccccc3)s2)c1	21
COc1cccc(-c2ccc(C(=O)N(C)c3cccc(C)c3)s2)c1	55

target: T6, 17-beta-hydroxysteroid dehydrogenase type 2 (Homo sapiens, UniProt P37059); test: Inhibition of 17beta-HSD2 (unknown origin); details: not given
T6 sequence (P37059 whole entry): T3 sequence (whole entry)
How it was run: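 Microsomal fraction of human placenta as enzyme source, incubated with tritiated E2, cofactor and inhibitor. Substrate and product separated by HPLC to give percent inhibition. IC50 determined for selected compounds.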

SMILES	IC50 [nM]
C[C@]12CC[C@@H]3c4ccc(O)cc4CC[C@H]3[C@@H]1CC[C@@]21CCCC(=O)O1	34
Cn1nc(-c2cccc(O)c2)nc1-c1ccc(-c2cccc(O)c2)cc1	1400

target: Estrogen receptor beta (Homo sapiens) (UniProt Q92731); test: Displacement of [3H]E2 from human recombinant ERbeta after 1 hr by scintillation counting analysis relative to E2; details: not given
How it was run: as §1

Chain of Estrogen receptor beta (Homo sapiens) (Q92731 whole entry): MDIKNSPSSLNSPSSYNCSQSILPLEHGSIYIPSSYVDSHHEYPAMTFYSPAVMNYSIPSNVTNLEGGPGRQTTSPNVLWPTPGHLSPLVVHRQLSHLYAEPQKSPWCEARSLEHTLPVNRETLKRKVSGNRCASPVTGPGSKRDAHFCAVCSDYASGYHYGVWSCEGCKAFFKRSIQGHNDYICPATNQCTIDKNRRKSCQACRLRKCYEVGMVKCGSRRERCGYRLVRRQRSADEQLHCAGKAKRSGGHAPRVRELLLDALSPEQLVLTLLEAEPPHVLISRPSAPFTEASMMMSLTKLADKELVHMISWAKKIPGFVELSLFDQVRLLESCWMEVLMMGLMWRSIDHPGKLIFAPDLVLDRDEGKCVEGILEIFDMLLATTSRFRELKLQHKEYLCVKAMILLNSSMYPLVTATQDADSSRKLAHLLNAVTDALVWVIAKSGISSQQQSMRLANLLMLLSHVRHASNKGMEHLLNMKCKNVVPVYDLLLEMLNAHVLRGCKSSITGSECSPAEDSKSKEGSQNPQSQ

SMILES	RBA [%]
COc1cccc(-c2ccc(C(=O)N(C)c3cccc(C(F)(F)F)c3)s2)c1	< 0.1
COc1cccc(N(C)C(=O)c2ccc(-c3cccc(C)c3)s2)c1	< 0.1
COc1ccc(-c2ccc(C(=O)N(C)c3cccc(OC)c3)s2)cc1	< 0.1
COc1cccc(-c2ccc(C(=O)N(C)c3cccc(-c4ccccc4)c3)s2)c1	< 0.1
COc1cccc(-c2ccc(C(=O)N(C)c3cccc(C)c3)s2)c1F	< 0.1
COc1cccc(N(C)C(=O)c2ccc(-c3ccc(OC)cc3OC)s2)c1	< 0.1
Cc1cccc(N(C)C(=O)c2ccc(-c3cccc(O)c3)s2)c1	< 0.1
COc1cccc(N(C)C(=O)c2ccc(-c3cccc(C)c3F)s2)c1	< 0.1
COc1cccc(N(C)C(=O)c2ccc(-c3ccccc3)s2)c1	< 0.1
COc1cccc(-c2ccc(C(=O)N(C)c3cccc(OC)c3)s2)c1	< 0.1
COc1cccc(-c2ccc(C(=O)N(C)c3cccc(C)c3)s2)c1	< 0.1
COc1cccc(N(C)C(=O)c2ccc(-c3cccc(SC)c3)s2)c1	< 0.1
COc1cccc(N(C)C(=O)c2ccc(-c3c(F)ccc(OC)c3F)s2)c1	< 0.1
